Calls of active or inactive are those of the source. No cut-off for these calls is given here.
Legend:
HaCaT [1] = assay: Activation of mitochondrial cytochrome C oxidase in human HaCaT lysate at 50 uM using equine cardiac cytochrome C substrate by spectrophotometry
How it was run: (§1)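 Lysis in HEPES buffer (20 mM HEPES, 0.1% Triton, 1 mM EDTA). Lysates were Bradford-adjusted to 2 mg/mL. v0 was taken without substrate, then 50 μM reduced cytochrome c was added. Loss was read at 550 nm over 90 s. Slopes gave U/μg. Activity was expressed as % of the DMSO 0.1% control; n=3, mean ± SD, paired t test.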

HaCaT [2] = assay: Activation of mitochondrial cytochrome C oxidase in human HaCaT lysate at 0.87 to 7 uM using equine cardiac cytochrome C substrate by spectrophotometry; how it was run: as §1
HaCaT [3] = assay: Induction of mitochondrial biogenesis in human HaCaT cells assessed as ratio of mitochondrial COX2 to UCP2 gene quantity at 1.75 to 7 uM by qPCR; assay type: functional, cell-based
How it was run: (§2)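 HaCaT cells were treated as for the oxidase assay, but for 48 h. Lysis in Tris 10 mM/EDTA 1 mM/NaOAc 0.3 M/SDS 1%, then phenol DNA extraction. SYBR Green qPCR ran 45 cycles at 60 °C with calibration curves from serial DNA dilutions. Mitochondrial 16S or cox2 DNA was quantified relative to nuclear ucp-2 DNA and normalized to untreated cells; biogenesis was taken as a ratio >1. n=3, mean ± SD, paired t test.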

HaCaT [4] = assay: Induction of mitochondrial biogenesis in human HaCaT cells assessed as mitochondrial 16S rRNA level by qPCR; assay type: functional, cell-based; how it was run: as §2
HaCaT [5] = assay: Activation of mitochondrial cytochrome C oxidase in human HaCaT lysate at 0.81 uM using equine cardiac cytochrome C substrate by spectrophotometry; how it was run: as §1
HaCaT [6] = assay: Activation of mitochondrial cytochrome C oxidase in human HaCaT lysate using equine cardiac cytochrome C substrate by spectrophotometry relative to resveratrol

Activity (HaCaT [1]) | Activity (HaCaT [2]) | Activity (HaCaT [5]) | fold change (FC) (HaCaT [6]) | Structure (SMILES) | Activity (HaCaT [3]) | Activity (HaCaT [4])
138% | – | – | – | Oc1ccc(/C=C/c2cc(O)cc(O)c2)cc1 | – | –
– | inactive | – | – | O=C(/C=C/c1ccccc1)O[C@@H]1[C@@H](O)[C@H](O[C@@](CC(=O)OCc2ccc(O[C@@H]3O[C@H](CO)[C@@H](O)[C@H](O)[C@H]3O)cc2)(Cc2ccc(O)cc2)C(=O)OCc2ccc(O[C@@H]3O[C@H](CO)[C@@H](O)[C@H](O)[C@H]3O)cc2)O[C@H](CO)[C@H]1O | – | –
– | inactive | – | – | O=C(C[C@](O)(Cc1ccc(O)cc1)C(=O)O)OCc1ccc(O[C@@H]2O[C@H](CO)[C@@H](O)[C@H](O)[C@H]2O)cc1 | inactive | inactive
– | – | Active | 60 | O=C(O)C[C@](O)(Cc1ccc(O)cc1)C(=O)O | inactive | inactive
– | 158% | Active | 60 | O=C(C[C@](O)(Cc1ccc(O)cc1)C(=O)OCc1ccc(O[C@@H]2O[C@H](CO)[C@@H](O)[C@H](O)[C@H]2O)cc1)OCc1ccc(O[C@@H]2O[C@H](CO)[C@@H](O)[C@H](O)[C@H]2O)cc1 | inactive | inactive

— ChEMBL document CHEMBL1799945, “Glucosyloxybenzyl eucomate derivatives from Vanda teres stimulate HaCaT cytochrome c oxidase” (J Nat Prod, 2011)
